# Published values from different studies.
# Protocols differ between the studies behind these lines.
# Target: Serine/threonine-protein kinase STK11 (STK11, Homo sapiens, UniProt Q15831)
# Sequence (Q15831 1-433, as in one of the studies): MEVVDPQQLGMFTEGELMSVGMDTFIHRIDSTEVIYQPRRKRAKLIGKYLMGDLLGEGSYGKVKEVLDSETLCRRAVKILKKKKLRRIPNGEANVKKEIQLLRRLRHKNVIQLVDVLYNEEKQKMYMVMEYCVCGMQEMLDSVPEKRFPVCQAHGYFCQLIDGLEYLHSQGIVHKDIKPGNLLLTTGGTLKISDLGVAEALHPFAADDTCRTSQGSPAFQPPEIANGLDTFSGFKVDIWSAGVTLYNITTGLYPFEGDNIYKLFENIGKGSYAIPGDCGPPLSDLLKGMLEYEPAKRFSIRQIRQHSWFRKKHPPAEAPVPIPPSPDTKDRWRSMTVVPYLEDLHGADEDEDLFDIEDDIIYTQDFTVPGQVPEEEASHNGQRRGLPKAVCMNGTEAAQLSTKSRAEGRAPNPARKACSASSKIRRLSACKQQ
Structure (SMILES),observed,action,method,tested at,measurement,value
COc1cc(Nc2cnc(C#N)c(O[C@H](C)CN(C)C)n2)ncc1-c1cnn(C)c1,enzyme activity,inhibitor,radiometric,10 µM,remaining activity,64%
Oc1cccc(-c2nc(N3CCOCC3)c3oc4ncccc4c3n2)c1,enzyme activity,inhibitor,,10 µM,remaining activity,62%
Cc1c[nH]c2nccc(Oc3c(F)cc(Nc4cc(Cl)nc(N)n4)cc3F)c12,cell-free assay,,competition with immobilised ligand,0.1 µM,remaining binding,100%
FC(F)c1nc2ccccc2n1-c1nc(N2CCOCC2)nc(N2CCOCC2)n1,enzyme activity,inhibitor,,10 µM,remaining activity,103%
Cc1ccc(Nc2nccc(N(C)c3ccc4c(C)n(C)nc4c3)n2)cc1S(N)(=O)=O,enzyme activity,inhibitor,,10 µM,inhibition,-2%
Cc1sc(C(=O)NC2COC2)cc1-n1cc(NC(=O)Nc2c(F)cccc2Cl)cn1,enzyme activity,inhibitor,,10 µM,remaining activity,97.6%
Cc1cc(-n2nc(Cc3cc(F)cc(C(F)(F)F)c3)nc2C)ccc1C(N)=O,cell-free assay,,competition with immobilised ligand,1 µM,remaining binding,100%
CC(C)(O)[C@H]1CC[C@H](Nc2ccc3ncc(-c4cccc(C(F)(F)F)c4)n3n2)CC1,enzyme activity,inhibitor,,1 µM,remaining activity,90.5%
CC(=O)N1CCC(c2ccc(C(=O)NC3=NCCN3)cc2C(F)(F)F)CC1,cell-free assay,,competition with immobilised ligand,1 µM,remaining binding,71%
Cc1ccc(C(=O)Nc2ccc(CN3CCN(C)CC3)c(C(F)(F)F)c2)cc1C#Cc1cnc2cccnn12,enzyme activity,inhibitor,,23.5 nM,remaining activity,96%
FC(F)(F)Oc1cccc(-c2cnc3ccc(-c4ccncc4)nn23)c1,enzyme activity,inhibitor,radiometric,5 µM,activity vs control,106%
CCN(CC)CCNC(=O)c1c(C)[nH]c(/C=C2\C(=O)Nc3ccc(F)cc32)c1C,enzyme activity,inhibitor,,10 µM,inhibition,3%
Cc1ccc(-n2nc(C(C)(C)C)cc2NC(=O)Nc2ccc(OCCN3CCOCC3)c3ccccc23)cc1,enzyme activity,inhibitor,,10 µM,inhibition,10%
CN(c1ccnc(CNc2nc(Nc3ccc4c(c3)CC(=O)N4)ncc2C(F)(F)F)n1)S(C)(=O)=O,cell-free assay,,competition with immobilised ligand,1 µM,remaining binding,72%
Cc1cc(NC(=O)c2cccc3cc(-c4cccc5[nH]nc(N)c45)ccc23)ccc1F,enzyme activity,inhibitor,,0.1 µM,activity vs control,97%
CCS(=O)(=O)c1cc2cc(C[C@](O)(CC(C)(C)c3ccc(F)cc3C(N)=O)C(F)(F)F)[nH]c2cn1,cell-free assay,,competition with immobilised ligand,1 µM,remaining binding,100%
Cc1ccc(NC(=O)c2ccc(C)c(C(F)(F)F)c2)cc1C#Cc1nn(C2CCC(O)CC2)c2ncnc(N)c12 (stereo not shown),cell-free assay,,,10 µM,remaining signal,94%
O=C1NC(=O)c2cc(Nc3ccc(F)cc3)c(Nc3ccc(F)cc3)cc21,cell-free assay,,,0.5 µM,remaining signal,98.2%
COc1cc(/C=C/C(=O)CC(=O)/C=C/c2ccc(O)c(OC)c2)ccc1O,enzyme activity,inhibitor,,1 µM,activity vs control,95%
COc1cc(Cl)c(C(=O)N[C@@H](CN[C@H]2CC[C@@H](N)CC2)Cc2ccc(C#N)cc2)cc1-c1ccc(CN[C@H](C)c2ccc(C)cc2)o1,enzyme activity,inhibitor,,1 µM,remaining activity,101%
O=C(Nc1cnn(-c2csc(C(=O)NC3COC3)c2)c1)Nc1c(F)cccc1Cl,enzyme activity,inhibitor,,5 µM,remaining activity,94.7%
CNCc1ccccc1-c1csc([C@H](C)Nc2nc(C)nc3cc(OC)c(OC)cc23)c1,cell-free assay,,competition with immobilised ligand,1 µM,remaining binding,100%
CNC(=O)c1cc(Oc2ccc(NC(=O)Nc3ccc(Cl)c(C(F)(F)F)c3)cc2)ccn1,cell-free assay,,,0.5 µM,remaining signal,104%
CNC(=O)c1ccc(Nc2ncc(C(F)(F)F)c(NCc3nccnc3N(C)S(C)(=O)=O)n2)cc1,cell-free assay,,competition with immobilised ligand,0.1 µM,remaining binding,100%
CCCS(=O)(=O)Nc1ccc(F)c(C(=O)c2c[nH]c3ncc(-c4ccc(Cl)cc4)cc23)c1F,enzyme activity,inhibitor,,1 µM,inhibition,< 10%
